Laboratory results from ChEMBL document CHEMBL1134387, “Synthesis and biodistribution of a new oxo-technetium-99m bis(aminothiol) complex as a potential melanoma tracer” (J Med Chem, 2001).

Assays:
Format in all cases: ADME, organism-based
Mus musculus [1] = test: Tumor to blood radioactivity ratio was determined in mice at 6 hr after (iv) administration in presence of [125I]-BZA; details: tumour
Mus musculus [2] = test: Biodistribution in tumor was determined at 3h in mice bearing C57B16 murine melanoma after (i.v.) administration; details: in vivo, iv
Outline: (§1)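 C57 mice carrying B16 melanotic melanoma, implanted s.c. as 5×10^5 viable cells. Tumours were palpable after 10 days. Mice received 0.74 MBq of the 99mTc-labeled complex by tail-vein injection. Groups of n = 3 were killed by exsanguination at each time point. Weighed tissue aliquots were gamma-counted immediately and expressed as decay-corrected %ID/g, mean ± sem.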

Mus musculus [3] = test: Biodistribution in tumor was determined at 6 hr in mice bearing C57B16 murine melanoma after (i.v.) administration; details: in vivo, iv; outline: as §1
Mus musculus [4] = test: Tumor to liver radioactivity ratio was determined in mice at 3h after (iv) administration in presence of [125I]-BZA; details: in vivo
Mus musculus [5] = test: Tumor to lung radioactivity ratio was determined in mice at 24 hr after (iv) administration in presence of [125I]-BZA; details: in vivo
Mus musculus [6] = test: Tumor to lung radioactivity ratio was determined in mice at 1 hr after (iv) administration in presence of [125I]-BZA; details: in vivo
Mus musculus [7] = test: Tumor to blood radioactivity ratio was determined in mice at 24 hr after (iv) administration in presence of [125I]-BZA; details: tumour
Mus musculus [8] = test: Tumor to liver radioactivity ratio was determined in mice at 6 hr after (iv) administration in presence of [125I]-BZA; details: in vivo
Mus musculus [9] = test: Tumor to blood radioactivity ratio was determined in mice at 3h after (iv) administration in presence of [125I]-BZA; details: tumour
Mus musculus [10] = test: Tumor to liver radioactivity ratio was determined in mice at 1 hr after (iv) administration in presence of [125I]-BZA; details: in vivo
Mus musculus [11] = test: Tumor to lung radioactivity ratio was determined in mice at 6 hr after (iv) administration in presence of [125I]-BZA; details: in vivo
Mus musculus [12] = test: Biodistribution in tumor was determined at 24 hr in mice bearing C57B16 murine melanoma after (i.v.) administration; details: in vivo, iv; outline: as §1
Mus musculus [13] = test: Tumor to liver radioactivity ratio was determined in mice at 24 hr after (iv) administration in presence of [125I]-BZA; details: in vivo
Mus musculus [14] = test: Tumor to lung radioactivity ratio was determined in mice at 3h after (iv) administration in presence of [125I]-BZA; details: in vivo
Mus musculus [15] = test: Tumor to blood radioactivity ratio was determined in mice at 1 hr after (iv) administration in presence of [125I]-BZA; details: tumour
Mus musculus [16] = test: Biodistribution in tumor was determined at 1 hr in mice bearing C57B16 murine melanoma after (i.v.) administration; details: in vivo, iv; outline: as §1

## CCN(CC)CCNC(=O)c1ccc([125I])cc1
Mus musculus [1]
  Ratio: 17.58
Mus musculus [2]
  ID/g: 3.85%
Mus musculus [3]
  ID/g: 3.53%
Mus musculus [4]
  Ratio: 1.1
Mus musculus [5]
  Ratio: 15.82
Mus musculus [6]
  Ratio: 0.62
Mus musculus [7]
  Ratio: 37.33
Mus musculus [8]
  Ratio: 3.83
Mus musculus [9]
  Ratio: 7.79
Mus musculus [10]
  Ratio: 1.12
Mus musculus [11]
  Ratio: 2.13
Mus musculus [12]
  ID/g: 0.79%
Mus musculus [13]
  Ratio: 4.94
Mus musculus [14]
  Ratio: 0.69
Mus musculus [15]
  Ratio: 6.55
Mus musculus [16]
  ID/g: 6.75%
